Screening data deposited in PubChem by Broad Institute.
Sampled rows, rich in hits. Any-hit rate of the full collection: about 5.8%.
T cruzi growth-1 = T. cruzi intracellular proliferation inhibitors, primary screen, cell-based, beta-gal Tulahuen parasites, NIH3T3 host, luminescence | T. cruzi beta-gal in NIH3T3, GalScreen luminescence, 90 h | inhibition, % at 8.34 µM | 5.9% of 77,000 active | AID 624255, 2012;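 active = mean inhibition above about 93%, with at least 55% of replicates each passing it, limit read from the data, passing the limit was not always enough; inconclusive = only one of those two conditions holds; inactive = neither condition holds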
IDH1 R132H inh = inhibitors of IDH1 R132H reductase, primary screen, biochemical, plate reader, single point | diaphorase/resazurin fluorescence, 60 min | inhibition, % at 10 µM | 0.18% of 70,000 active; in the data active = inhibition above about 34%; inconclusive = no clear call, values can overlap the other calls; inactive = below about 11%;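 note: 0% = DMSO and 100% = no enzyme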
Target sequence (O75874 whole entry R132H): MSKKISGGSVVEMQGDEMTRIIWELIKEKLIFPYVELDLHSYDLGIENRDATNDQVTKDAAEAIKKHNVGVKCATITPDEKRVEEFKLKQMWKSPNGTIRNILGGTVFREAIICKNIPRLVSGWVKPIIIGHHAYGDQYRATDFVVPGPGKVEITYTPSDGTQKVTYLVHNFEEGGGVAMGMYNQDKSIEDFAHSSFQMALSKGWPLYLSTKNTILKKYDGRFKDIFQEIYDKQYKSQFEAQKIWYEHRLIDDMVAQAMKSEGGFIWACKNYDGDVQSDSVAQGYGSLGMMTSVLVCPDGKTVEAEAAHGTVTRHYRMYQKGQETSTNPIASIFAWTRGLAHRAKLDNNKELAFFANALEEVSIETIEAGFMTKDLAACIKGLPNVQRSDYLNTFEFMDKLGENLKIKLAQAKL
GASC1 inh = inhibitors of GASC-1 (KDM4C) histone demethylase, primary screen, biochemical, single concentration HTS; 0.15% of 96,000 active; AID 720574, 2013; Lysine-specific demethylase 4C (Homo sapiens), Q9H3R0; inhibition, % at 12.5 µM; GST-KDM4C 2-372, H3K9me3 peptide, LANCE TR-FRET;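 active = mean replicate inhibition above about 25%, with at least 55% of replicates also reaching it, limit read from the data, passing the limit was not always enough; inconclusive = only one of those two conditions met; inactive = neither condition met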
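Test system: N-terminal GST-fused human GASC-1 (KDM4C) fragment, residues 2-372; quantity: GASC-1 enzyme at 10 nM final in reaction; dosing: single dose; schedule: 30 min demethylation and 1 h detection at room temperature; signal: LANCE TR-FRET, excitation 340 nm, emissions 618 and 671 nm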
Pf Dd2 inh = P. falciparum Dd2 growth inhibitors, primary screen, SYBR Green fluorescence, single dose replicates | 2.3% of 94,000 active | 72 h; hits give low values | activity change, % at 10 µM; in the data active = activity change below about -80%; inconclusive = no clear call, values can overlap the other calls
T cruzi growth-2 = T. cruzi intracellular proliferation inhibitors, confirmation, cell-based, NIH3T3 host, beta-gal parasite, luminescence, cherry-pick; 72% of 5,600 active; AID 651739, 2012; T. cruzi beta-gal in NIH3T3, GalScreen luminescence, 90 h; inhibition, % at 8.35 µM; shares compounds with T cruzi growth-1;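 active = mean replicate inhibition above about 95% and at least 55% of replicates individually reaching it, limit read from the data; inconclusive = only one of the two criteria is met; inactive = neither criterion is met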
T cruzi growth-3 = inhibitors of intracellular T. cruzi replication, confirmation, NIH3T3 host cells, beta-gal parasites, cherry-pick, set 2; shares compounds with T cruzi growth-1; T. cruzi beta-gal in NIH3T3, GalScreen luminescence, 90 h; inhibition, % at 2.09 µM; 21% of 5,600 active; AID 651740, 2012;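 active = mean inhibition above about 95%, with at least 55% of replicates also reaching it, limit read from the data; inconclusive = meets just one of the two conditions; inactive = meets neither condition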;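 note: plate controls were neutral control median for no effect and positive control median for full effect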
NIH3T3 tox = cytotoxicity in mouse NIH/3T3 fibroblasts, confirmation, cytotoxicity control for T. cruzi proliferation inhibitor project, cell-based, cherry-pick, single point; shares compounds with T cruzi growth-1; NIH/3T3 viability, CellTiter-Glo ATP luminescence, 90 h; cytotoxicity (signal decrease), % at 8.35 µM; 14% of 5,600 active; AID 651742, 2012;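 active = mean signal decrease across replicates above about 35% based on untreated-well scatter, with enough replicates individually passing, limit read from the data; inconclusive = no rule stated though some were filed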;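 note: 0% = median of neutral control wells and 100% = median of positive control wells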
NIH3T3 tox 2 = NIH/3T3 fibroblast cytotoxicity, confirmation, cytotoxicity control, cell-based, cherry-pick, single point, set 2; NIH/3T3 viability, CellTiter-Glo ATP luminescence, 90 h; inhibition, % at 24.9 µM; AID 651744, 2012; 56% of 5,600 active; shares compounds with T cruzi growth-1;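 active = mean loss of cell viability signal at or above a set limit, and enough replicates individually reaching it; inconclusive = meets only the mean limit or only the replicate share; inactive = meets neither condition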;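 note: 0% = median of neutral control wells and 100% = median of positive control wells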
* marks the source's active call; other numbers are inactive results.

`C[C@H]1CN([C@@H](C)CO)S(=O)(=O)c2ccc(-c3ccncc3)cc2O[C@H]1CN(C)Cc1ccccn1` gave T cruzi growth-1 103*, GASC1 inh 1, Pf Dd2 inh -12, T cruzi growth-2 97*, T cruzi growth-3 86, NIH3T3 tox 0 and NIH3T3 tox 2 28*.
For O=C(C[C@H]1CC[C@@H]2[C@H](COC[C@H](O)CN2CCc2ccccc2)O1)NCc1ccc(Oc2ccccc2)cc1 the results were T cruzi growth-1 103*, GASC1 inh 1, Pf Dd2 inh -8, T cruzi growth-2 102*, T cruzi growth-3 95, NIH3T3 tox 0 and NIH3T3 tox 2 107*.
C[C@@H]1CCCCO[C@@H](CN(C)S(=O)(=O)c2cccs2)[C@H](C)CN([C@H](C)CO)C(=O)c2cc(NC(=O)Nc3ccccc3)ccc2O1 was read as T cruzi growth-1 112*, GASC1 inh -2, T cruzi growth-2 108*, T cruzi growth-3 76, NIH3T3 tox -22 and NIH3T3 tox 2 1.
`COc1ccc(C#Cc2ccc([C@H]3[C@@H](CO)N4CCCCN(C(=O)Nc5ccc(F)cc5)C[C@H]34)cc2)cc1` gave T cruzi growth-1 88, GASC1 inh -3 and Pf Dd2 inh -66.
Screening C[C@@H]1CN([C@@H](C)CO)S(=O)(=O)c2ccc(-c3ccncc3)cc2O[C@@H]1CN(C)C(=O)CC1CC1 returned T cruzi growth-1 85, IDH1 R132H inh 7, GASC1 inh 2 and Pf Dd2 inh 3.
C[C@@H]1CN([C@@H](C)CO)C(=O)c2cc(NC(=O)Nc3ccc(C(F)(F)F)cc3)ccc2O[C@@H](C)CCCCO[C@H]1CN(C)S(=O)(=O)c1cccs1 was read as T cruzi growth-1 100*, GASC1 inh 0, Pf Dd2 inh -40, T cruzi growth-2 105*, T cruzi growth-3 112*, NIH3T3 tox 25 and NIH3T3 tox 2 16.
`CCN1[C@@H]2c3ccc(-c4cccc(OC)c4)c(=O)n3C[C@@H]2[C@@H](CO)[C@@H]1C(=O)N(C)C` gave T cruzi growth-1 44, GASC1 inh -1 and Pf Dd2 inh 12.
`Cc1cc(Br)ccc1NC(=O)CSc1nnc(-c2ccccc2O)n1-c1ccccc1` gave IDH1 R132H inh 0.
Screening N#Cc1cccc(-c2ccc3c(c2)[C@H]2[C@H](CCN2C(=O)C2CCCCC2)[C@H](CO)N3)c1 returned T cruzi growth-1 79, GASC1 inh -7 and Pf Dd2 inh -12.
C[C@H](CO)N1C[C@H](C)[C@H](CN(C)Cc2ccc(C(F)(F)F)cc2)Oc2c(NC(=O)Nc3cccc4ccccc34)cccc2C1=O was read as T cruzi growth-1 111*, GASC1 inh -3, Pf Dd2 inh -39, T cruzi growth-2 103*, T cruzi growth-3 73, NIH3T3 tox 34 and NIH3T3 tox 2 30*.
`C[C@@H]1CCCCO[C@H](CN(C)C(=O)Cc2ccccc2)[C@@H](C)CN([C@@H](C)CO)C(=O)c2cc(NC(=O)Nc3ccccc3)ccc2O1` gave T cruzi growth-1 92, IDH1 R132H inh 1, GASC1 inh 0 and Pf Dd2 inh -74.
For CC(C)NC[C@H]1[C@@H](c2ccc(-c3cccc(F)c3)cc2)[C@@H](CO)N1CC1CC1 the results were T cruzi growth-1 109*, GASC1 inh 0, Pf Dd2 inh -22, T cruzi growth-2 68, T cruzi growth-3 12, NIH3T3 tox -1 and NIH3T3 tox 2 105*.
CNC[C@@H]1Oc2cc(C#Cc3cccc(OC)c3)ccc2S(=O)(=O)N([C@H](C)CO)C[C@H]1C was read as T cruzi growth-1 106*, IDH1 R132H inh -2, GASC1 inh 0, Pf Dd2 inh -69, T cruzi growth-2 109*, T cruzi growth-3 84, NIH3T3 tox 17 and NIH3T3 tox 2 103*.
For C[C@@H]1CCCCO[C@@H](CN(C)C(=O)Nc2ccc(F)cc2)[C@H](C)CN([C@H](C)CO)C(=O)c2cc(NC(=O)c3ccncc3)ccc2O1 the results were T cruzi growth-1 35, IDH1 R132H inh 6, GASC1 inh -4 and Pf Dd2 inh -7.
COc1cccc(-c2ccc3c(c2)O[C@H](CN(C)C(=O)C2CCC2)[C@H](C)CN([C@@H](C)CO)S3(=O)=O)c1 was read as T cruzi growth-1 103*, IDH1 R132H inh -1, GASC1 inh 0, Pf Dd2 inh -39, T cruzi growth-2 95*, T cruzi growth-3 58, NIH3T3 tox 57* and NIH3T3 tox 2 78*.
Screening Cc1ccccc1-c1ccc2c(c1)O[C@H](CN(C)Cc1ccncc1)[C@@H](C)CN([C@@H](C)CO)S2(=O)=O returned T cruzi growth-1 97*, IDH1 R132H inh 45*, GASC1 inh -1, Pf Dd2 inh inconclusive, T cruzi growth-2 99*, T cruzi growth-3 99*, NIH3T3 tox 41* and NIH3T3 tox 2 105*.
`C/C=C/c1ccc2c(c1)[C@@H]1[C@@H](CCN1S(=O)(=O)c1ccc(C)cc1)[C@@H](CO)N2` gave T cruzi growth-1 22, GASC1 inh 1 and Pf Dd2 inh -41.
For C[C@@H]1CCCCO[C@H](CN(C)S(C)(=O)=O)[C@H](C)CN([C@@H](C)CO)C(=O)c2cc(N(C)C)ccc2O1 the results were T cruzi growth-1 108*, IDH1 R132H inh -1, GASC1 inh 9, Pf Dd2 inh -3, T cruzi growth-2 52, T cruzi growth-3 -13, NIH3T3 tox -33 and NIH3T3 tox 2 -31.
`C[C@@H]1CN([C@H](C)CO)C(=O)c2cc(NC(=O)Nc3cccc4ccccc34)ccc2O[C@@H](C)CCCCO[C@@H]1CN(C)Cc1ccc(C(F)(F)F)cc1` gave T cruzi growth-1 inconclusive, GASC1 inh -5, Pf Dd2 inh -87*, T cruzi growth-2 102*, T cruzi growth-3 108*, NIH3T3 tox 8 and NIH3T3 tox 2 -3.
Screening COc1ccc(S(=O)(=O)N(C)C[C@@H]2Oc3c(NC(=O)Nc4ccccc4)cccc3C(=O)N([C@@H](C)CO)C[C@H]2C)cc1 returned GASC1 inh -2.
